Assay results: ChEMBL document CHEMBL5303300, “EUbOPEN Chemogenomics Library - Multiplex” (2023)
Where “and” joins values, the source holds several entries; their conditions need not be identical. Equal values may be shown once.

Test system: Fibroblast
Test: Multiplex assay against human fibroblast
Type: toxicity, cell-based
Conditions: number of replicates 2
Outline: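 Cells stained live at seeding with Hoechst33342, BioTracker Green Microtubule Cytoskeleton Dye, MitoTracker Red and Annexin V Alexa Fluor 680 were imaged on a CQ1 microscope at 37°C and 5% CO2 after compound addition. Their classification by CellPathfinder machine-learning gating ran from Hoechst high-intensity objects versus normal cells, to healthy, pyknosed or fragmented nuclei among normal cells, to mitotic or apoptotic among pyknosed cells. Tubulin, mitochondrial-mass and membrane-permeability phenotypes are per cents of healthy-nucleus cells.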

[1] = 12 h, 1 µM, compound concentration 1 uM
[2] = 12 h, 10 µM, compound concentration 10 uM
[3] = 24 h, 1 µM, compound concentration 1 uM
[4] = 24 h, 10 µM, compound concentration 10 uM
[5] = 48 h, 1 µM, compound concentration 1 uM
[6] = 48 h, 10 µM, compound concentration 10 uM

CS(=O)(=O)c1ccc(C(=O)Nc2cccc(COc3ccc(Br)cc3CN[C@H]3CCC[C@@H]3O)c2)c(Cl)c1.O=CO
Population Apoptotic (%) [1]: 24% and 46%
Population Healthy Nuclei (%) [1]: 71% and 64%
Population Hoechst High Intensity Objects (%) [1]: 0%
Population Mitotic Cells (%) [1]: 75% and 53%
Population Normal (%) [1]: 99% and 100%
Population Pyknosed Nuclei (%) [1]: 20%
Total Cell Count [1]: 223 and 167
Population Apoptotic (%) [2]: 52% and 50%
Population Healthy Nuclei (%) [2]: 43% and 57%
Population Hoechst High Intensity Objects (%) [2]: 1% and 0%
Population Mitotic Cells (%) [2]: 47% and 50%
Population Normal (%) [2]: 98% and 99%
Population Pyknosed Nuclei (%) [2]: 42%
Total Cell Count [2]: 187 and 221
Population Apoptotic (%) [3]: 44% and 73%
Population Healthy Nuclei (%) [3]: 68% and 59%
Population Hoechst High Intensity Objects (%) [3]: 0%
Population Normal (%) [3]: 100%
Total Cell Count [3]: 219 and 171
Population Apoptotic (%) [4]: 62% and 72%
Population Healthy Nuclei (%) [4]: 58% and 51%
Population Hoechst High Intensity Objects (%) [4]: 0%
Population Mitotic Cells (%) [4]: 37% and 27%
Population Normal (%) [4]: 99% and 97%
Population Pyknosed Nuclei (%) [4]: 32%
Total Cell Count [4]: 202 and 182
Population Apoptotic (%) [5]: 75% and 70%
Population Healthy Nuclei (%) [5]: 70% and 68%
Population Hoechst High Intensity Objects (%) [5]: 0%
Population Mitotic Cells (%) [5]: 24% and 29%
Population Normal (%) [5]: 99% and 100%
Population Pyknosed Nuclei (%) [5]: 20%
Total Cell Count [5]: 218 and 154
Population Apoptotic (%) [6]: 87% and 86%
Population Healthy Nuclei (%) [6]: 71% and 55%
Population Hoechst High Intensity Objects (%) [6]: 0% and 1%
Population Normal (%) [6]: 99% and 98%
Population Pyknosed Nuclei (%) [6]: 20%
Total Cell Count [6]: 197 and 190

Cn1ncc(NC(=O)c2nc(-c3c(F)cccc3F)sc2N)c1N1CC[C@@H](N)[C@H](F)CC1
Population Apoptotic (%) [1]: 60% and 38%
Population Fragmented Nuclei (%) [1]: 18%
Population Healthy Nuclei (%) [1]: 67% and 74%
Population Mitotic Cells (%) [1]: 40%
Population Normal (%) [1]: 100% and 99%
Population Tubulin-Different-Phenotype (%) [1]: 14% and 8%
Total Cell Count [1]: 170 and 268
Population Apoptotic (%) [2]: 26% and 21%
Population Fragmented Nuclei (%) [2]: 35%
Population Healthy Nuclei (%) [2]: 48% and 47%
Population Mitotic Cells (%) [2]: 73% and 78%
Population Normal (%) [2]: 100%
Population Tubulin-Different-Phenotype (%) [2]: 34% and 25%
Total Cell Count [2]: 307 and 502
Population Apoptotic (%) [3]: 65% and 54%
Population Fragmented Nuclei (%) [3]: 15%
Population Healthy Nuclei (%) [3]: 65% and 73%
Population Mitotic Cells (%) [3]: 34% and 45%
Population Normal (%) [3]: 100%
Population Tubulin-Different-Phenotype (%) [3]: 13% and 7%
Total Cell Count [3]: 172 and 273
Population Apoptotic (%) [4]: 27% and 21%
Population Fragmented Nuclei (%) [4]: 48% and 56%
Population Healthy Nuclei (%) [4]: 43% and 38%
Population Mitotic Cells (%) [4]: 72% and 78%
Population Normal (%) [4]: 100% and 99%
Population Tubulin-Different-Phenotype (%) [4]: 38% and 31%
Total Cell Count [4]: 456 and 659
Population Apoptotic (%) [5]: 80% and 51%
Population Fragmented Nuclei (%) [5]: 20%
Population Healthy Nuclei (%) [5]: 63% and 69%
Population Mitotic Cells (%) [5]: 20% and 48%
Population Normal (%) [5]: 100%
Total Cell Count [5]: 193 and 286
Population Apoptotic (%) [6]: 66% and 54%
Population Fragmented Nuclei (%) [6]: 52% and 60%
Population Healthy Nuclei (%) [6]: 45% and 38%
Population Mitotic Cells (%) [6]: 45%
Population Normal (%) [6]: 100%
Population Tubulin-Different-Phenotype (%) [6]: 43% and 27%
Total Cell Count [6]: 604 and 928

Cn1cc(-n2cnc3c(NCc4nc5cc(Cl)c(Cl)cc5[nH]4)nc(N4CCOCC4)nc32)cn1
Population Apoptotic (%) [1]: 39% and 65%
Population Healthy Nuclei (%) [1]: 79% and 57%
Population Hoechst High Intensity Objects (%) [1]: 0% and 3%
Population Membrane Permeable-Phenotype (%) [1]: 7%
Population Mitochondria Different-Phenotype (%) [1]: 2% and 3%
Population Mitotic Cells (%) [1]: 60% and 34%
Population Normal (%) [1]: 100% and 96%
Population Pyknosed Nuclei (%) [1]: 15% and 19%
Population Tubulin-Different-Phenotype (%) [1]: 29% and 27%
Total Cell Count [1]: 211 and 225
Population Apoptotic (%) [2]: 55% and 51%
Population Fragmented Nuclei (%) [2]: 10% and 19%
Population Healthy Nuclei (%) [2]: 59% and 60%
Population Hoechst High Intensity Objects (%) [2]: 0%
Population Membrane Permeable-Phenotype (%) [2]: 25% and 27%
Population Mitochondria Different-Phenotype (%) [2]: 3% and 5%
Population Mitotic Cells (%) [2]: 44% and 48%
Population Normal (%) [2]: 100%
Population Pyknosed Nuclei (%) [2]: 30% and 20%
Population Tubulin-Different-Phenotype (%) [2]: 74% and 81%
Total Cell Count [2]: 147 and 142
Population Apoptotic (%) [3]: 89% and 85%
Population Fragmented Nuclei (%) [3]: 27% and 14%
Population Healthy Nuclei (%) [3]: 32% and 46%
Population Hoechst High Intensity Objects (%) [3]: 6% and 1%
Population Membrane Permeable-Phenotype (%) [3]: 12%
Population Mitochondria Different-Phenotype (%) [3]: 2% and 1%
Population Mitotic Cells (%) [3]: 10% and 14%
Population Normal (%) [3]: 93% and 98%
Population Pyknosed Nuclei (%) [3]: 40% and 38%
Population Tubulin-Different-Phenotype (%) [3]: 28% and 53%
Total Cell Count [3]: 229 and 205
Population Apoptotic (%) [4]: 63% and 65%
Population Fragmented Nuclei (%) [4]: 10% and 19%
Population Healthy Nuclei (%) [4]: 62% and 59%
Population Hoechst High Intensity Objects (%) [4]: 0%
Population Membrane Permeable-Phenotype (%) [4]: 14%
Population Mitochondria Different-Phenotype (%) [4]: 6% and 13%
Population Mitotic Cells (%) [4]: 36% and 34%
Population Normal (%) [4]: 99%
Population Pyknosed Nuclei (%) [4]: 27% and 21%
Population Tubulin-Different-Phenotype (%) [4]: 79% and 85%
Total Cell Count [4]: 149 and 148
Population Apoptotic (%) [5]: 93% and 94%
Population Fragmented Nuclei (%) [5]: 27% and 13%
Population Healthy Nuclei (%) [5]: 12% and 16%
Population Hoechst High Intensity Objects (%) [5]: 5% and 0%
Population Membrane Permeable-Phenotype (%) [5]: 12% and 29%
Population Mitochondria Different-Phenotype (%) [5]: 4% and 3%
Population Mitotic Cells (%) [5]: 6% and 5%
Population Normal (%) [5]: 94% and 99%
Population Pyknosed Nuclei (%) [5]: 60% and 69%
Population Tubulin-Different-Phenotype (%) [5]: 36% and 61%
Total Cell Count [5]: 218 and 190
Population Apoptotic (%) [6]: 81% and 87%
Population Fragmented Nuclei (%) [6]: 15% and 19%
Population Healthy Nuclei (%) [6]: 35% and 38%
Population Hoechst High Intensity Objects (%) [6]: 1% and 0%
Population Membrane Permeable-Phenotype (%) [6]: 20% and 11%
Population Mitochondria Different-Phenotype (%) [6]: 22% and 19%
Population Mitotic Cells (%) [6]: 18% and 12%
Population Normal (%) [6]: 98% and 100%
Population Pyknosed Nuclei (%) [6]: 49% and 41%
Population Tubulin-Different-Phenotype (%) [6]: 74% and 78%
Total Cell Count [6]: 154 and 134

CCNc1ccc(-c2nn(-c3ccccc3C)c3c2C(C)Cc2nc(NC(=O)OC)sc2-3)cn1.O=C(O)C(F)(F)F (stereo unspecified)
Population Apoptotic (%) [1]: 34% and 35%
Population Fragmented Nuclei (%) [1]: 22% and 27%
Population Healthy Nuclei (%) [1]: 60% and 57%
Population Hoechst High Intensity Objects (%) [1]: 0%
Population Membrane Permeable-Phenotype (%) [1]: 5% and 3%
Population Mitochondria Different-Phenotype (%) [1]: 0% and 3%
Population Mitotic Cells (%) [1]: 65%
Population Normal (%) [1]: 100%
Population Pyknosed Nuclei (%) [1]: 17% and 14%
Population Tubulin-Different-Phenotype (%) [1]: 35% and 27%
Total Cell Count [1]: 255 and 278
Population Apoptotic (%) [2]: 43% and 57%
Population Fragmented Nuclei (%) [2]: 15% and 26%
Population Healthy Nuclei (%) [2]: 66% and 61%
Population Hoechst High Intensity Objects (%) [2]: 0% and 1%
Population Membrane Permeable-Phenotype (%) [2]: 17% and 10%
Population Mitochondria Different-Phenotype (%) [2]: 6% and 12%
Population Mitotic Cells (%) [2]: 56% and 42%
Population Normal (%) [2]: 100% and 98%
Population Pyknosed Nuclei (%) [2]: 18% and 12%
Population Tubulin-Different-Phenotype (%) [2]: 87% and 86%
Total Cell Count [2]: 216 and 211
Population Apoptotic (%) [3]: 40% and 46%
Population Fragmented Nuclei (%) [3]: 20% and 17%
Population Healthy Nuclei (%) [3]: 64% and 70%
Population Hoechst High Intensity Objects (%) [3]: 0%
Population Membrane Permeable-Phenotype (%) [3]: 4% and 3%
Population Mitochondria Different-Phenotype (%) [3]: 2% and 4%
Population Mitotic Cells (%) [3]: 60% and 53%
Population Normal (%) [3]: 100% and 99%
Population Pyknosed Nuclei (%) [3]: 15% and 12%
Population Tubulin-Different-Phenotype (%) [3]: 35% and 28%
Total Cell Count [3]: 225 and 233
Population Apoptotic (%) [4]: 62% and 68%
Population Fragmented Nuclei (%) [4]: 21% and 27%
Population Healthy Nuclei (%) [4]: 62% and 65%
Population Hoechst High Intensity Objects (%) [4]: 0%
Population Membrane Permeable-Phenotype (%) [4]: 9% and 8%
Population Mitochondria Different-Phenotype (%) [4]: 12%
Population Mitotic Cells (%) [4]: 37% and 31%
Population Normal (%) [4]: 99% and 100%
Population Pyknosed Nuclei (%) [4]: 16% and 7%
Population Tubulin-Different-Phenotype (%) [4]: 88%
Total Cell Count [4]: 195 and 209
Population Apoptotic (%) [5]: 58% and 20%
Population Fragmented Nuclei (%) [5]: 13% and 15%
Population Healthy Nuclei (%) [5]: 77% and 78%
Population Hoechst High Intensity Objects (%) [5]: 0%
Population Membrane Permeable-Phenotype (%) [5]: 5% and 2%
Population Mitochondria Different-Phenotype (%) [5]: 2% and 0%
Population Mitotic Cells (%) [5]: 41% and 80%
Population Normal (%) [5]: 100% and 99%
Population Pyknosed Nuclei (%) [5]: 8% and 6%
Population Tubulin-Different-Phenotype (%) [5]: 26% and 18%
Total Cell Count [5]: 208 and 225
Population Apoptotic (%) [6]: 84% and 76%
Population Fragmented Nuclei (%) [6]: 15% and 19%
Population Healthy Nuclei (%) [6]: 65% and 64%
Population Hoechst High Intensity Objects (%) [6]: 0%
Population Membrane Permeable-Phenotype (%) [6]: 5% and 3%
Population Mitochondria Different-Phenotype (%) [6]: 19% and 22%
Population Mitotic Cells (%) [6]: 15% and 24%
Population Normal (%) [6]: 100%
Population Pyknosed Nuclei (%) [6]: 18% and 15%
Population Tubulin-Different-Phenotype (%) [6]: 87% and 90%
Total Cell Count [6]: 169 and 157
